pIC50: −log10 of the molar value.
How the values were obtained:
[1] = Cytotoxicity in uninfected dog kidney (MDCK) cells.; type: cell-based; conditions: Canis lupus familiaris
Method in brief: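 Dividing MDCK cells seeded at 2 × 10^4 cells/well in 24-well plates; compound added to growth medium at various concentrations. Cell growth compared with untreated controls over 4 days incubation (3-4 cell doublings).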

Influenza A virus = test: Antiviral activity against Influenza virus (A/Sweden/3/50/ (H1N1)) in dog kidney (MDCK) cells expressed.; type: functional, organism-based
Method in brief: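 Plaque reduction assay. Confluent MDCK monolayers were infected with 50-150 PFU in the presence of compound, then overlaid with nutrient agarose containing 0.1 µg/mL trypsin, 100 µg/mL DEAE-dextran and compound. After 3-4 days at 36 °C, cells were formalin-fixed and methyl violet-stained, and plaques were counted as % of the untreated infected control, in triplicate. IC50 came from mean-versus-log concentration curves.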

SMILES	pIC50 [1]	pIC50 (Influenza A virus)
Nc1ncnc2c1ncn2[C@@H]1O[C@H](CO)[C@@H](O)[C@H]1F [2'-BETA-FLUORO-2',3'-DEOXYADENOSINE]	3.49	4.28
Nc1nc(NC2CC2)c2ncn([C@@H]3O[C@H](CO)[C@@H](O)[C@H]3F)c2n1	< 3.30	4.14
Cc1nc(N)c2ncn([C@@H]3O[C@H](CO)[C@@H](O)[C@H]3F)c2n1	< 3.30	< 4.00
Nc1nc(N)c2ncn([C@@H]3O[C@H](CO)[C@@H](O)[C@H]3F)c2n1	< 3.30	4.82
CCOc1nc(N)nc2c1ncn2[C@@H]1O[C@H](CO)[C@@H](O)[C@H]1F	< 3.30	4.54
COc1ncnc2c1ncn2[C@@H]1O[C@H](CO)[C@@H](O)[C@H]1F	< 3.30	< 4.00
Nc1ncc2ncn([C@@H]3O[C@H](CO)[C@@H](O)[C@H]3F)c2n1	< 3.30	< 4.00
CCOc1ncnc2c1ncn2[C@@H]1O[C@H](CO)[C@@H](O)[C@H]1F	< 3.30	< 4.00
COc1nc(N)nc2c1ncn2[C@@H]1O[C@H](CO)[C@@H](O)[C@H]1F	< 3.30	4.80
COc1nc(N)c2ncn([C@@H]3O[C@H](CO)[C@@H](O)[C@H]3F)c2n1	< 3.30	< 4.00
Nc1nc(I)c2ncn([C@@H]3O[C@H](CO)[C@@H](O)[C@H]3F)c2n1	3.52	4.64
CSc1nc(N)nc2c1ncn2[C@@H]1O[C@H](CO)[C@@H](O)[C@H]1F	< 3.30	< 4.00
OC[C@H]1O[C@@H](n2cnc3c(NC4CC4)ncnc32)[C@H](F)[C@@H]1O	< 3.30	< 4.00
Nc1nc(F)nc2c1ncn2[C@@H]1O[C@H](CO)[C@@H](O)[C@H]1F	3.92	< 4.00
CSc1ncnc2c1ncn2[C@@H]1O[C@H](CO)[C@@H](O)[C@H]1F	< 3.30	< 4.00
OC[C@H]1O[C@@H](n2cnc3c(O)ncnc32)[C@H](F)[C@@H]1O	< 3.30	< 4.00
Cc1nc(N)nc2c1ncn2[C@@H]1O[C@H](CO)[C@@H](O)[C@H]1F	< 3.30	< 4.00
CCCOc1nc(N)nc2c1ncn2[C@@H]1O[C@H](CO)[C@@H](O)[C@H]1F	< 3.30	4.44
Nc1nc(Cl)c2ncn([C@@H]3O[C@H](CO)[C@@H](O)[C@H]3F)c2n1	< 3.30	4.77
